Active and inactive are the calls of the source. No cut-off for these calls is given here.
Tests used:
[1] = species on record: Rattus norvegicus; experiment: Effect in the anti ovulatory assay (AOA) in rats expressed as no. of rats ovulating/No of rats treated at 1.0 mg; 1/8; format: functional
[2] = target: T1, Gonadotropin-releasing hormone receptor (Rattus norvegicus) (UniProt P30969); experiment: In vitro potency to inhibit GnRH-mediated LH secretion by cultured pituitary cells relative to [Ac-delta-Pro1,DFpa2,DTrp36]GnRH.; format: functional, cell-based; conditions: Pituitary gland cell
T1 sequence (whole entry): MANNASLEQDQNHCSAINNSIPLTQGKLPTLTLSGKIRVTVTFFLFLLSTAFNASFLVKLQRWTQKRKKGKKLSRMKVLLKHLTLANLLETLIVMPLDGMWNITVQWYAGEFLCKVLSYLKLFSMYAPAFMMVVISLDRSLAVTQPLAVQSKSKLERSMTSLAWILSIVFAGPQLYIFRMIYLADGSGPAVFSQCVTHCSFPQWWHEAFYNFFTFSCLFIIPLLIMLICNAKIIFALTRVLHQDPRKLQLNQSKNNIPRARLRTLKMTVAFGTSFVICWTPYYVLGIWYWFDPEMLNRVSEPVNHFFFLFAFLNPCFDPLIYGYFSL
Procedure, shortened: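 Dispersed rat pituitary cells in culture; antagonist inhibition of GnRH-stimulated LH secretion. Potency expressed relative to standard antagonist [Ac-Δ3Pro1,D4FPhe2,DTrp3,6]GnRH taken as 1.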

[3] = species on record: Rattus norvegicus; experiment: Effect in the anti ovulatory assay (AOA) in rats expressed as no. of rats ovulating/No of rats treated at 0.5 mg; 4/4; format: functional
[4] = species on record: Rattus norvegicus; experiment: Effect in the anti ovulatory assay (AOA) in rats expressed as no. of rats ovulating/No of rats treated at 1.0 mg; 4/6; format: functional
[5] = species on record: Rattus norvegicus; experiment: Effect in the anti ovulatory assay (AOA) in rats expressed as no. of rats ovulating/No of rats treated at 2.5 mg; 2/8; format: functional
[6] = target: T1, Gonadotropin-releasing hormone receptor (Rattus norvegicus); experiment: Duration of action, measured using castrated male rat assay to inhibit luteinizing hormone release.; fully active at 24 hr but not at 48 hr; format: functional
[7] = species on record: Rattus norvegicus; experiment: Effect in the anti ovulatory assay (AOA) in rats expressed as no. of rats ovulating/No of rats treated at 1.0 mg; 2/8; format: functional
[8] = species on record: Rattus norvegicus; experiment: Effect in the anti ovulatory assay (AOA) in rats expressed as no. of rats ovulating/No of rats treated at 1.0 mg; 9/12; format: functional
[9] = species on record: Rattus norvegicus; experiment: Effect in the anti ovulatory assay (AOA) in rats expressed as no. of rats ovulating/No of rats treated at 50 mg; 4/8; format: functional
[10] = species on record: Rattus norvegicus; experiment: Effect in the anti ovulatory assay (AOA) in rats expressed as no. of rats ovulating/No of rats treated at 100 mg; 0/4; format: functional
[11] = species on record: Rattus norvegicus; experiment: Effect in the anti ovulatory assay (AOA) in rats expressed as no. of rats ovulating/No of rats treated at 10 mg; 2/2; format: functional
[12] = species on record: Rattus norvegicus; experiment: Effect in the anti ovulatory assay (AOA) in rats expressed as no. of rats ovulating/No of rats treated at 1.0 mg; 2/9; format: functional
[13] = species on record: Rattus norvegicus; experiment: Effect in the anti ovulatory assay (AOA) in rats expressed as no. of rats ovulating/No of rats treated at 250 mg; 4/4; format: functional
[14] = species on record: Rattus norvegicus; experiment: Effect in the anti ovulatory assay (AOA) in rats expressed as no. of rats ovulating/No of rats treated at 0.5 mg; 8/8; format: functional
[15] = species on record: Rattus norvegicus; experiment: Effect in the anti ovulatory assay (AOA) in rats expressed as no. of rats ovulating/No of rats treated at 1.0 mg; 4/15; format: functional
[16] = species on record: Rattus norvegicus; experiment: Effect in the anti ovulatory assay (AOA) in rats expressed as no. of rats ovulating/No of rats treated at 2.5 mg; 0/2; format: functional
[17] = species on record: Rattus norvegicus; experiment: Effect in the anti ovulatory assay (AOA) in rats expressed as no. of rats ovulating/No of rats treated at 1.0 mg; 11/15; format: functional
[18] = species on record: Rattus norvegicus; experiment: Duration of action measured using castrated male rat assay to inhibit luteinizing hormone release.; fully active at 48 hr but not at 72 hr; format: functional
[19] = species on record: Rattus norvegicus; experiment: Effect in the anti ovulatory assay (AOA) in rats expressed as no. of rats ovulating/No of rats treated at 0.5 mg; 3/4; format: functional
[20] = species on record: Rattus norvegicus; experiment: Effect in the anti ovulatory assay (AOA) in rats expressed as no. of rats ovulating/No of rats treated at 1.0 mg; 5/8; format: functional
[21] = species on record: Rattus norvegicus; experiment: Effect in the anti ovulatory assay (AOA) in rats expressed as no. of rats ovulating/No of rats treated at 0.5 mg; 3/3; format: functional
[22] = species on record: Rattus norvegicus; experiment: Effect in the anti ovulatory assay (AOA) in rats expressed as no. of rats ovulating/No of rats treated at 1.0 mg; 3/7; format: functional
[23] = species on record: Rattus norvegicus; experiment: Effect in the anti ovulatory assay (AOA) in rats expressed as no. of rats ovulating/No of rats treated at 1.0 mg; 6/6; format: functional
[24] = target: T1, Gonadotropin-releasing hormone receptor (Rattus norvegicus); experiment: Effect in the anti ovulatory assay (AOA) in rats expressed as no. of rats ovulating/No of rats treated at 2.5 mg; 0/8; format: functional
[25] = species on record: Rattus norvegicus; experiment: Effect in the anti ovulatory assay (AOA) in rats expressed as no. of rats ovulating/No of rats treated at 2.5 mg; 2/7; format: functional
[26] = species on record: Rattus norvegicus; experiment: Duration of action measured using castrated male rat assay to inhibit luteinizing hormone release.; In active at 24 hr; format: functional, organism-based
[27] = species on record: Rattus norvegicus; experiment: Effect in the anti ovulatory assay (AOA) in rats expressed as no. of rats ovulating/No of rats treated at 2.5 mg; 3/3; format: functional

CC(=O)N[C@H](Cc1ccc2ccccc2c1)C(=O)N[C@H](Cc1ccc(Cl)cc1)C(=O)N[C@H](Cc1cccnc1)C(=O)N[C@@H](CO)C(=O)N[C@@H](Cc1ccc(NC(=O)[C@@H](C)Nc2n[nH]c(N)n2)cc1)C(=O)N[C@H](Cc1ccc(NC(=O)[C@H](C)Nc2n[nH]c(N)n2)cc1)C(=O)N[C@@H](CC(C)C)C(=O)N[C@@H](CCCCNC(C)C)C(=O)N1CCC[C@H]1C(=O)N[C@H](C)N
No. of rats ovulated [1]: 1 | Relative potency [2]: 0.4 | No. of rats ovulated [3]: 4

CC(=O)N[C@@H](CC(N)=O)C(=O)Nc1ccc(C[C@H](NC(=O)[C@H](CO)NC(=O)[C@@H](Cc2cccnc2)NC(=O)[C@@H](Cc2ccc(Cl)cc2)NC(=O)[C@@H](Cc2ccc3ccccc3c2)NC(C)=O)C(=O)N[C@H](Cc2ccc(NC(=O)[C@@H](CC(N)=O)NC(C)=O)cc2)C(=O)N[C@@H](CC(C)C)C(=O)N[C@@H](CCCCNC(C)C)C(=O)N2CCC[C@H]2C(=O)N[C@H](C)N)cc1
No. of rats ovulated [4]: 4 | No. of rats ovulated [5]: 2

CC(=O)N[C@H](Cc1ccc2ccccc2c1)C(=O)N[C@H](Cc1ccc(Cl)cc1)C(=O)N[C@H](Cc1cccnc1)C(=O)N[C@@H](CO)C(=O)N[C@@H](Cc1ccc(NC(=O)[C@H](C)Nc2n[nH]c(N)n2)cc1)C(=O)N[C@H](Cc1ccc(NC(=O)[C@@H](C)Nc2n[nH]c(N)n2)cc1)C(=O)N[C@@H](CC(C)C)C(=O)N[C@@H](CCCCNC(C)C)C(=O)N1CCC[C@H]1C(=O)N[C@H](C)N
Duration of action [6]: 24 h | No. of rats ovulated [7]: 2 | Relative potency [2]: 0.36

CC(=O)N[C@H](Cc1ccc2ccccc2n1)C(=O)N[C@H](Cc1ccc(Cl)cc1)C(=O)N[C@H](Cc1cccnc1)C(=O)N[C@@H](CO)C(=O)N[C@@H](Cc1ccc(Nc2n[nH]c(N)n2)cc1)C(=O)N[C@H](Cc1ccc(Nc2n[nH]c(N)n2)cc1)C(=O)N[C@@H](CC(C)C)C(=O)N[C@@H](CCCCNC(C)C)C(=O)N1CCC[C@H]1C(=O)N[C@H](C)N
No. of rats ovulated [8]: 9

CC(=O)N[C@H](Cc1ccc2ccccc2c1)C(=O)N[C@H](Cc1ccc(Cl)cc1)C(=O)N[C@H](Cc1cccnc1)C(=O)N[C@@H](CO)C(=O)N(C)[C@@H](Cc1ccc(Nc2n[nH]c(N)n2)cc1)C(=O)N[C@H](Cc1ccc(Nc2n[nH]c(N)n2)cc1)C(=O)N[C@@H](CC(C)C)C(=O)N[C@@H](Cc1ccc(NC(C)C)cc1)C(=O)N1CCC[C@H]1C(=O)N[C@H](C)N
No. of rats ovulated [9]: 4 | No. of rats ovulated [10]: 0 | No. of rats ovulated [11]: 2

CC(=O)N[C@H](Cc1ccc2ccccc2c1)C(=O)N[C@H](Cc1ccc(Cl)cc1)C(=O)N[C@H](Cc1cccnc1)C(=O)N[C@@H](CO)C(=O)N(C)[C@@H](Cc1ccc(Nc2n[nH]c(N)n2)cc1)C(=O)N[C@H](Cc1ccc(Nc2n[nH]c(N)n2)cc1)C(=O)N[C@@H](CC(C)C)C(=O)N[C@@H](CCCCNC(C)C)C(=O)N1CCC[C@H]1C(=O)N[C@H](C)N
Duration of action [6]: 24 h | No. of rats ovulated [12]: 2 | Relative potency [2]: 1.9

CC(=O)N[C@H](Cc1ccc2ccccc2c1)C(=O)N[C@H](Cc1ccc(Cl)cc1)C(=O)N[C@H](Cc1cccnc1)C(=O)N[C@@H](CO)C(=O)N[C@@H](Cc1ccc(NC(=O)Nc2cccc(Cl)c2)cc1)C(=O)N[C@H](Cc1ccc(NC(=O)Nc2cccc(Cl)c2)cc1)C(=O)N[C@@H](CC(C)C)C(=O)N[C@@H](CCCCNC(C)C)C(=O)N1CCC[C@H]1C(=O)N[C@H](C)N
No. of rats ovulated [13]: 4

CC(=O)N[C@@H](Cc1c[nH]cn1)C(=O)Nc1ccc(C[C@H](NC(=O)[C@H](CO)NC(=O)[C@@H](Cc2cccnc2)NC(=O)[C@@H](Cc2ccc(Cl)cc2)NC(=O)[C@@H](Cc2ccc3ccccc3c2)NC(C)=O)C(=O)N[C@H](Cc2ccc(NC(=O)[C@@H](Cc3c[nH]cn3)NC(C)=O)cc2)C(=O)N[C@@H](CC(C)C)C(=O)N[C@@H](CCCCNC(C)C)C(=O)N2CCC[C@H]2C(=O)N[C@H](C)N)cc1
Duration of action [6]: 24 h | No. of rats ovulated [14]: 8 | Relative potency [2]: 0.47 | No. of rats ovulated [15]: 4 | No. of rats ovulated [16]: 0

CC(=O)N[C@H](Cc1ccc2ccccc2c1)C(=O)N[C@H](Cc1ccc(Cl)cc1)C(=O)N[C@H](Cc1cccnc1)C(=O)N[C@@H](CO)C(=O)N[C@@H](Cc1ccc(NC(=O)c2n[nH]c(N)n2)cc1)C(=O)N[C@H](Cc1ccc(NC(=O)c2n[nH]c(N)n2)cc1)C(=O)N[C@@H](CC(C)C)C(=O)N[C@@H](CCCCNC(C)C)C(=O)N1CCC[C@H]1C(=O)N[C@H](C)N
No. of rats ovulated [17]: 11 | Relative potency [2]: 0.65 | No. of rats ovulated [3]: 4

CC(=O)N[C@H](Cc1ccc2ccccc2c1)C(=O)N[C@H](Cc1ccc(Cl)cc1)C(=O)N[C@H](Cc1cccnc1)C(=O)N[C@@H](CO)C(=O)N[C@@H](Cc1ccc(NC(=O)CNc2n[nH]c(N)n2)cc1)C(=O)N[C@H](Cc1ccc(NC(=O)CNc2n[nH]c(N)n2)cc1)C(=O)N[C@@H](CC(C)C)C(=O)N[C@@H](CCCCNC(C)C)C(=O)N1CCC[C@H]1C(=O)N[C@H](C)N
Duration of action [18]: 48 h | No. of rats ovulated [19]: 3 | Relative potency [2]: 1.1 | No. of rats ovulated [20]: 5

CC(=O)NCC(=O)Nc1ccc(C[C@H](NC(=O)[C@H](CO)NC(=O)[C@@H](Cc2cccnc2)NC(=O)[C@@H](Cc2ccc(Cl)cc2)NC(=O)[C@@H](Cc2ccc3ccccc3c2)NC(C)=O)C(=O)N[C@H](Cc2ccc(NC(=O)CNC(C)=O)cc2)C(=O)N[C@@H](CC(C)C)C(=O)N[C@@H](CCCCNC(C)C)C(=O)N2CCC[C@H]2C(=O)N[C@H](C)N)cc1
Duration of action [6]: 24 h | No. of rats ovulated [19]: 3 | Relative potency [2]: 0.85 | No. of rats ovulated [20]: 5

CC(=O)Nc1ccc(C[C@@H](NC(=O)[C@H](Cc2ccc(O)cc2)NC(=O)[C@H](CO)NC(=O)[C@@H](Cc2cccnc2)NC(=O)[C@@H](Cc2ccc(Cl)cc2)NC(=O)[C@@H](Cc2ccc3ccccc3c2)NC(C)=O)C(=O)N[C@@H](CC(C)C)C(=O)N[C@@H](CCCCNC(C)C)C(=O)N2CCC[C@H]2C(=O)N[C@H](C)N)cc1
No. of rats ovulated [21]: 3 | No. of rats ovulated [22]: 3 | Relative potency [2]: 2.8

CCCC(=O)Nc1ccc(C[C@H](NC(=O)[C@H](CO)NC(=O)[C@@H](Cc2cccnc2)NC(=O)[C@@H](Cc2ccc(Cl)cc2)NC(=O)[C@@H](Cc2ccc3ccccc3c2)NC(C)=O)C(=O)N[C@H](Cc2ccc(NC(=O)CCC)cc2)C(=O)N[C@@H](CC(C)C)C(=O)N[C@@H](CCCCNC(C)C)C(=O)N2CCC[C@H]2C(=O)N[C@H](C)N)cc1
No. of rats ovulated [23]: 6 | No. of rats ovulated [24]: 0

CC(=O)N[C@H](Cc1ccc2ccccc2c1)C(=O)N[C@H](Cc1ccc(Cl)cc1)C(=O)N[C@H](Cc1cccnc1)C(=O)N[C@@H](CO)C(=O)N(C)[C@@H](Cc1ccc(O)cc1)C(=O)N[C@H](Cc1ccc(Nc2n[nH]c(N)n2)cc1)C(=O)N[C@@H](CC(C)C)C(=O)N[C@@H](CCCCNC(C)C)C(=O)N1CCC[C@H]1C(=O)N[C@H](C)N
No. of rats ovulated [25]: 2

CC(=O)NCCCC[C@H](NC(=O)[C@H](CO)NC(=O)[C@@H](Cc1cccnc1)NC(=O)[C@@H](Cc1ccc(Cl)cc1)NC(=O)[C@@H](Cc1ccc2ccccc2c1)NC(C)=O)C(=O)N[C@H](CCCCNC(C)=O)C(=O)N[C@@H](CC(C)C)C(=O)N[C@@H](CCCCNC(C)C)C(=O)N1CCC[C@H]1C(=O)N[C@H](C)N
Duration of action [26]: inactive | Relative potency [2]: 0.36 | No. of rats ovulated [27]: 3

Source: ChEMBL document CHEMBL1128434, “Gonadotropin-releasing hormone antagonists: novel members of the azaline B family” (1995)
